Results on 20 compounds are retold here after ChEMBL document CHEMBL1138320, “Discovery of potent & selective inhibitors of activated thrombin-activatable fibrinolysis inhibitor for the treatment of thrombosis” (J Med Chem, 2007).

The target in one data set is T1, Carboxypeptidase B2 (Homo sapiens, UniProt Q96IY4).
T1 sequence (Q96IY4 whole entry): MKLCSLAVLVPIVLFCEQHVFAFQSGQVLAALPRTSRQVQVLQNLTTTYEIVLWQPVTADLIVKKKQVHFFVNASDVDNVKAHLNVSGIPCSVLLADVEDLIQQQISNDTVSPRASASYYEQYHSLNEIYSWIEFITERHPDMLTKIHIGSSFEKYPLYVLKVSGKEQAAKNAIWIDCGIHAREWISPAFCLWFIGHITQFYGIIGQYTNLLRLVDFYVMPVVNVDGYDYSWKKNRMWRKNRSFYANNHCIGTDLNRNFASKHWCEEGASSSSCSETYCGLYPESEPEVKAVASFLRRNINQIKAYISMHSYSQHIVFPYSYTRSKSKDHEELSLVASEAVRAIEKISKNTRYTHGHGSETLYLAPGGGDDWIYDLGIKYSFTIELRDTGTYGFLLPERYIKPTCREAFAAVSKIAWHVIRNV
Kind of data set: Inhibition of human TAFIa.

Data set [1] can be described thus: Selectivity for bovine pancreatic carboxypeptidase A over porcine pancreatic carboxypeptidase B.
A short description of data set [2]: Hydrophilicity, log D of the compound. It is filed as physicochemical. As to conditions: octanol/water.
Data set [3] can be described thus: Plasma clearance in dog at 0.6 mg/kg, iv. The data set is classed as ADME, organism-based, Canis lupus familiaris. Also noted: dose 0.6 mg/kg, route intravenous. Summed up: (§1)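 Single iv bolus of 0.6 mg/kg given to a dog. Total plasma clearance, volume of distribution and terminal elimination half-life were derived from the plasma pharmacokinetics.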
Data set [4] is described as follows: Volume of distribution in dog at 0.6 mg/kg, iv. The data set is classed as ADME, organism-based, Canis lupus familiaris. Also noted: dose 0.6 mg/kg, route intravenous. To be noted: in vivo, read-out: Vdss. In a few lines:
as §1

Data set [5] in a line: Renal elimination in dog at 0.6 mg/kg, iv by urinary excretion studies. It is filed as ADME, organism-based, Canis lupus familiaris. More on the design: dose 0.6 mg/kg, route intravenous. As to conditions: urine, read-out: Activity. In a few lines: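 Urinary excretion study in a dog after an iv dose. Unchanged drug recovered in the urine was quantified as a percentage of the dose.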

Data set [6] can be described thus: Terminal elimination in dog at 0.6 mg/kg, iv. The data set is classed as ADME, organism-based, Canis lupus familiaris. More on the design: dose 0.6 mg/kg, route intravenous. As to conditions: in vivo. Summed up:
as §1

Data set [7] can be described thus: Bioavailability in dog at 1 mg/kg, po. As to conditions: in vivo. The data set is classed as ADME, organism-based, Canis lupus familiaris. Summed up: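 Oral dosing at 1 mg/kg in dog for pharmacokinetic studies. Oral bioavailability was derived relative to iv dosing.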
Data set [8] is described as follows: Bioavailability in rat. It is filed as ADME, organism-based. To be noted: in vivo.
Data set [9] in a line: Oral bioavailability in human. It is filed as ADME, organism-based. To be noted: in vivo. In a few lines:
(§2)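 Human pharmacokinetics after iv and oral dosing. Oral bioavailability and Tmax were determined, including with and without co-administration with food.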

Data set [10] in a line: Tmax in human. It is filed as ADME, organism-based. To be noted: in vivo. In a few lines:
as §2

The test system of data set [11] is Oryctolagus cuniculus. Kind of data set: Antithrombotic efficacy in anesthetized rabbit assessed as inhibition of thrombus formation at 800 nM relative to control. The data set is classed as functional. In a few lines: (§3)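 Anesthetized rabbits given compound by iv infusion to reach projected free plasma levels of about 8, 80 or 800 nM. Thrombus weight (thrombus formation) was compared with vehicle-treated animals. t-PA at 10 µg/kg/min served as comparator. Group sizes were n = 3–6, with vehicle n = 5–13.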

The test system of data set [12] is Oryctolagus cuniculus. Kind of data set: Inhibition of thrombus weight in iv dosed anesthetized rabbit at 80 nM relative to control. It is filed as functional. In a few lines:
as §3

For the next data set, the target named is T2, Carboxypeptidase B (Sus scrofa, UniProt P09955).
T2 sequence (P09955 whole entry): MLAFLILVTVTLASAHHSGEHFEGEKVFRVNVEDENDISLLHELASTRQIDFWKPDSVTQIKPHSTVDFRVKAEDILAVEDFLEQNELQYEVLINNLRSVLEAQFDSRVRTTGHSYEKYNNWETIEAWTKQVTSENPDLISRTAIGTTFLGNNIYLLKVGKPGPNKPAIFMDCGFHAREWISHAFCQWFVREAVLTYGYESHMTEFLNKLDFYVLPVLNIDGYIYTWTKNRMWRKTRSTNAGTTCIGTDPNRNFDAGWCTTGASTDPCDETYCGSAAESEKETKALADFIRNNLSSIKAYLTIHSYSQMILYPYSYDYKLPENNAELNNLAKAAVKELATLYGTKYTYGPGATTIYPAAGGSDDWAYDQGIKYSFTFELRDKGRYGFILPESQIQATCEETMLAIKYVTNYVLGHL
The experiment in a line: Inhibition of porcine pancreatic carboxypeptidase B.

Data set [13] deals with T3, Carboxypeptidase N catalytic chain (Homo sapiens, UniProt P15169).
T3 sequence (P15169 whole entry): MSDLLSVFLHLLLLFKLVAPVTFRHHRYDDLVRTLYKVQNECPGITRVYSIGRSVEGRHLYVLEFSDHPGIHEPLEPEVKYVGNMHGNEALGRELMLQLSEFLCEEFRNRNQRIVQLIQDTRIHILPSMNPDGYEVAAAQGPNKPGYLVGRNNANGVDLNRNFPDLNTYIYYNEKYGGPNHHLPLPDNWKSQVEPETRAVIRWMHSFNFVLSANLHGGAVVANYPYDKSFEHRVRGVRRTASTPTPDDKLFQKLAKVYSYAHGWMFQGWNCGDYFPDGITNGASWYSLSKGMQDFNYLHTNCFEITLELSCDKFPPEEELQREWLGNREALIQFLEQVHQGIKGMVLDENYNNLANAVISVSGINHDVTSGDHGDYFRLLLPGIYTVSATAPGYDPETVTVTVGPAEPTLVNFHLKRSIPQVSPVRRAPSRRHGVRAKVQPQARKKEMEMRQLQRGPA
The experiment in a line: Inhibition of human plasma carboxypeptidase N. The data set is classed as cell-free.

Consider `NCCN[C@H](Cc1c[nH]cn1)C(=O)O`, for which the Ki at Carboxypeptidase B2 came to 17000 nM.
In turn, `NCCN[C@@H](Cc1cn(CCc2ccccc2)cn1)C(=O)O` yielded a Ki at Carboxypeptidase B2 of 140 nM.
At Carboxypeptidase B2, `CCCn1cnc(CC(CCCN)C(=O)O)c1` (racemic) registered a Ki of 46 nM.
On Carboxypeptidase B2, `NCCN[C@@H](Cc1cn(CCCO)cn1)C(=O)O` displayed a Ki of 111 nM.
Still for that read-out and setting: the figure for `CCn1cnc(C[C@H](NCCN)C(=O)O)c1` is 250 nM.
On to `NCCN[C@@H](Cc1cn(Cc2ccccc2)cn1)C(=O)O`, for which the Ki on Carboxypeptidase B2 amounted to 269 nM.
Regarding `O=C(O)C(CS)Cc1ccccc1` (racemic), in [1], the Selectivity ratio was greater than 10000.
With `CCCn1cnc(C[C@H](NCCN)C(=O)O)c1`, the affinity on Carboxypeptidase B2 corresponds to a Ki of 84 nM.
Consider `NCCCC(CS)C(=O)O` (racemic), for which the Ki at Carboxypeptidase B2 came out at 300 nM.
The same measure, in the same setting: the figure for `NCCN[C@@H](Cc1cn(CC2CCC2)cn1)C(=O)O` is 124 nM; for `NCCCC(Cc1c[nH]cn1)C(=O)O` (racemic) it is 140 nM.
At Carboxypeptidase B2, `CCCn1cnc(C[C@H](CCCN)C(=O)O)c1` [UK-396,082] had a Ki of 10 nM. Also, the logD in [2] was -2.8. Also, the clearance in [3] was 3.1 mL/min/kg. Further, the Vd in [4] is 0.35 L/kg. Besides, the dose excreted in [5] turned out to be 96%. Moreover, in data set [6], the half-life was 1.4 h. The bioavailability in data set [7] was 42%; in data set [8], 20%; in [9] it was 23%. In addition, the Tmax in [10] amounted to 4 h. For the same compound, the Inhibition turned out to be 36% in the data set on Oryctolagus cuniculus [11] and 37% with Oryctolagus cuniculus [12].
At Carboxypeptidase B2, `CC(C)n1cnc(C[C@H](NCCN)C(=O)O)c1` came in with an inhibitory constant (Ki) of 430 nM.
In turn, `CCCCn1cnc(C[C@H](NCCN)C(=O)O)c1` had a Ki on Carboxypeptidase B2 of 70 nM.
On Carboxypeptidase B2, `CC(C)Cn1cnc(C[C@H](NCCN)C(=O)O)c1` gave a Ki of 100 nM.
Regarding `CCCCCn1cnc(C[C@H](NCCN)C(=O)O)c1`, on Carboxypeptidase B2, the affinity corresponds to a Ki of 160 nM.
On to `NC(N)=NCCCC(CS)C(=O)O` (racemic), for which the inhibition constant (Ki) was found to be 0.42 nM on Carboxypeptidase B, 4 nM at Carboxypeptidase B2 and 2 nM in data set [13].
`Cn1cnc(C[C@H](NCCN)C(=O)O)c1`: at Carboxypeptidase B2, the Ki turned out to be 235 nM.
In turn, `NCCN[C@@H](Cc1c[nH]cn1)C(=O)O` gave a Ki in data set [13] greater than 10000 nM.
On to `CCCn1cnc(C[C@@H](CCCN)C(=O)O)c1`, for which, on Carboxypeptidase B2, the Ki is greater than 700 nM.

For orientation: Ki means a dissociation constant, usually derived from enzyme kinetics or from competition with a known ligand. Higher therefore signals a looser hold on the target. As usually defined, the logD is lipophilicity at a set pH, counting ionised and neutral species. As usually defined, the clearance is a measure of how efficiently the substance is removed, as volume per time. Broadly, the half-life is the time in which the quantity being followed falls by half. A higher half-life goes with slow decline. One may read the bioavailability as dose-corrected exposure relative to a reference, in per cent. Read a high bioavailability as much systemic uptake. Usually Tmax stands for the time at which the peak concentration occurs. For orientation: Inhibition means the drop in the measured response relative to a control, in per cent.
